Results of several laboratories.
Compare with care: the assays were run in different laboratories.
Target: Rho-associated protein kinase 1 (ROCK1, Homo sapiens, UniProt Q13464)

| Compound | assay | conditions | quantity | value |
| --- | --- | --- | --- | --- |
| CCN(CC)c1ccc(C2=NNC(=O)CC2C)cc1[N+](=O)[O-] (centres unmarked) | enzyme activity, inhibitor | 10 µM | remaining activity | 109% |
| CCN(CC)CCNC(=O)c1c(C)[nH]c(/C=C2\C(=O)Nc3ccc(F)cc32)c1C | enzyme activity, inhibitor | 10 µM | inhibition | 26% |
| COc1cc(Cl)c(C(=O)N[C@@H](CN[C@H]2CC[C@@H](N)CC2)Cc2ccc(C#N)cc2)cc1-c1ccc(CN[C@H](C)c2ccc(C)cc2)o1 | enzyme activity, inhibitor | 1 µM | remaining activity | 105% |
| CCS(=O)(=O)c1cc2cc(C[C@](O)(CC(C)(C)c3ccc(F)cc3C(N)=O)C(F)(F)F)[nH]c2cn1 | cell-free assay, competition with immobilised ligand | 1 µM | remaining binding | 84% |
| O=C1NC(=O)c2cc(Nc3ccc(F)cc3)c(Nc3ccc(F)cc3)cc21 | cell-free assay | 0.5 µM | remaining signal | 96.7% |
| C[C@@H]1CN(c2cc(-c3nn(C)c4ccc(OC5(C)CC5)cc34)ncn2)C[C@H](C)O1 | cell-free assay, competition with immobilised ligand | 1 µM | remaining binding | 100% |
| CNC(=O)c1cc(Oc2ccc(NC(=O)Nc3ccc(Cl)c(C(F)(F)F)c3)cc2)ccn1 | enzyme activity, inhibitor | 0.3 µM | inhibition | 0% |
| CN(C)C1CCN(CC#Cc2nn(C3CCCC3)c3nc(NCc4ccccc4)ncc23)C1 (centres unmarked) | enzyme activity, inhibitor, FRET | 1 µM | inhibition | -1% |
| c1ccc(N2CCN(Cc3nc4ccccc4[nH]3)CC2)nc1 | binding, competition with immobilised ligand | 1 µM | remaining binding | 100% |
| c1ccc(CNc2nc(N3CCOc4ccccc43)nc3c2CCCC3)cc1 | target engagement in cells, inhibitor, chemoproteomics | 20 mM | inhibition | 3.9% |
| C[C@@H](c1cccc(C#N)c1)n1cc(Cl)cc(C(N)=O)c1=N | cell-free assay, competition with immobilised ligand | 1 µM | remaining binding | 71% |
| Cc1sc(C(=O)NC2COC2)cc1-n1cc(NC(=O)Nc2c(F)cccc2Cl)cn1 | enzyme activity, inhibitor | 10 µM | remaining activity | 96.8% |
| CC(C)(O)[C@H]1CC[C@H](Nc2ccc3ncc(-c4cccc(C(F)(F)F)c4)n3n2)CC1 | enzyme activity, inhibitor | 1 µM | remaining activity | 94% |
| O=C(Nc1cnn(-c2csc(C(=O)NC3COC3)c2)c1)Nc1ccccc1Cl | enzyme activity, inhibitor | 5 µM | remaining activity | 109% |
| CCCOc1ccc(OC)c(F)c1C(=O)c1ccc(C(=O)N[C@@H]2CNC[C@H]2NC(=O)c2ccc3[nH]ncc3c2)cc1 | enzyme activity, inhibitor | 10 µM | remaining activity | 8% |
| CC/C(=N\NC(=O)C(C)Nc1ccccc1)c1ccc(O)c(C)c1O (centres unmarked) | enzyme activity, inhibitor | 0.1 µM | inhibition | 18.5% |
| Cc1cnc(NC2CCOCC2)nc1-n1cnc(C(=O)NC(CN)c2cc(F)cc(Cl)c2)c1 (centres unmarked) | enzyme activity, inhibitor, radiometric | 1 µM | remaining activity | 62% |
| Cn1cncc1C1=CN(c2ncnc3[nH]cnc23)CCS1 | enzyme activity, inhibitor, radiometric | 2 µM | inhibition | 88.6% |
| C=CC(=O)Nc1cc(Nc2nccc(Nc3cc(Cl)c(F)cc3C(C)(C)O)n2)c(OC)cc1N1CC[C@@H](N(C)C)C1 | enzyme activity, inhibitor | 1 µM | inhibition | 0% |
| O=S(=O)(c1cccc2cnccc12)N1CCCNCC1 | cell-free assay | 0.5 µM | remaining signal | 60.2% |
| CN(C)c1ncnc(-c2ccc3nc(Nc4cc(CN5CCN(C(=O)CC(F)(F)F)CC5)ccn4)[nH]c3c2)c1Cl | cell-free assay, competition with immobilised ligand | 1 µM | remaining binding | 100% |
| COc1cc2ncnc(Nc3ccc(Oc4ccccc4)c(C)c3C)c2cc1OC | enzyme activity, inhibitor | 1 µM | inhibition | -12% |
| CN1CCN(c2cnc3c(C4CCN(C(=O)c5ccc(OC(F)(F)F)cc5N)CC4)ncnc3c2)CC1 | cell-free assay, competition with immobilised ligand | 1 µM | remaining binding | 100% |
| Cc1ccc(Nc2nccc(N(C)c3ccc4c(C)n(C)nc4c3)n2)cc1S(N)(=O)=O | enzyme activity, inhibitor | 0.3 µM | inhibition | -1% |
| CC(C)c1ccc(NC(=O)c2cccs2)c(-c2nc3ccccc3[nH]c2=O)c1 | enzyme activity, inhibitor | 1 µM | activity vs control | 122% |
| COc1cc(-c2cn(C3CCc4ccccc4N(CC(F)(F)F)C3=O)nn2)ccc1-n1ccc(C)n1 (centres unmarked) | cell-free assay, competition with immobilised ligand | 1 µM | remaining binding | 100% |
| CC(C)(C)c1nc2c(s1)c1nc(N)ncc1c1ccc(NS(=O)(=O)c3c(F)cccc3F)c(F)c12 | enzyme activity, inhibitor, radiometric | 1 µM | remaining activity | 98% |
| O=C1NC(c2ccccn2)Sc2ccccc21 (centres unmarked) | cell-free assay, competition with immobilised ligand | 1 µM | remaining binding | 82% |
| C[S+]([O-])c1ccc(-c2nc(-c3ccncc3)c(-c3ccc(F)cc3)[nH]2)cc1 (centres unmarked) | cell-free assay | 0.5 µM | remaining signal | 102% |
